According to ChEMBL document CHEMBL1156387, “Novel esters of glaucarubolone as inducers of terminal differentiation of promyelocytic HL-60 cells and inhibitors of 7,12-dimethylbenz[a]anthracene-induced preneoplastic lesion formation in mouse mammary organ culture” (J Nat Prod, 2001):

Legend:
HL-60 [1] = experiment: Selectivity index, ratio of cytotoxic IC50 to antiproliferative IC50 for human HL60 cells; type: functional
How it was run: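 Index = cytotoxic IC50 (trypan blue, 4-day HL-60 exposure) divided by antiproliferative IC50 ([3H]thymidine incorporation), each from dose–response with at least five points.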

HL-60 [2] = experiment: Cytotoxicity against human HL60 cells assessed as loss of membrane integrity after 4 days by trypan blue exclusion assay; type: functional, cell-based; settings: HL-60, 96 h
How it was run: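 After 18 h recovery at 10^5 cells/mL, HL-60 cells were treated 4 days with samples (final DMSO 0.1% v/v). Cells were mixed 1:4 with trypan blue (0.2% w/v in PBS), held at least 5 min at room temperature and counted by hemocytometer. Viability was taken from duplicate samples; IC50 from 5–7 concentrations in duplicate.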

HL-60 [3] = experiment: Antiproliferative activity against human HL60 cells assessed as inhibition of [3H]thymidine incorporation after 4 days by liquid scintillation counter; type: functional, cell-based
How it was run: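 HL-60 cells in log phase diluted to 10^5 cells/mL, preincubated 18 h, then exposed to samples in DMSO (final 0.1% v/v; DMSO-only controls) for 4 days. Cells then pulsed with [3H]thymidine (0.5 μCi/mL, 65 Ci/mmol) for 18 h at 37 °C, 5% CO2, harvested onto glass fiber filters, scintillation counted; incorporation per 10^6 cells as % of DMSO control. IC50 from 5–7 concentrations in duplicate.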

HL-60 [4] = experiment: Induction of cell differentiation in human HL60 cells assessed as superoxide anion production after 4 days by NBT reduction assay; type: functional, cell-based; settings: HL-60, 96 h
How it was run: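 Cells diluted to 10^5/mL and recovered overnight were exposed 4 days to samples (0.1% v/v DMSO final). Cell suspension (10^6 cells) was mixed 1:1 with NBT 2 mg/mL plus TPA 1 μg/mL in PBS and held 1 h at 37 °C. Formazan-positive cells were counted microscopically among >200 cells. EC50 from 5–7 concentrations in duplicate; 1α,25-dihydroxyvitamin D3 served as reference.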

[5] = Toxicity in BALB/c mouse mammary organ culture assessed as morphological changes in mammary gland at 2 uM after 10 days; type: tissue-based; settings: ex_vivo, 240 h
How it was run: (§1)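 Female BALB/c mice, 4 weeks old, primed 9 days with estradiol 1 μg plus progesterone 1 mg. Thoracic glands were cultured 10 days with insulin, prolactin, aldosterone and hydrocortisone plus test agent at 2 μM. DMBA 2 μg/mL was given for 24 h on day 3. Regression followed for 14 days in insulin alone. Glands were formalin-fixed and alum carmine-stained. Lesion incidence gave % inhibition versus DMBA control. Toxicity was scored as duct dilation or amorphous disintegration.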

[6] = Inhibition of DMBA-induced preneoplastic lesion formation in a BALB/c mouse mammary organ culture at 2 uM pretreated for 10 days before DMBA-challenge measured after 14 days; type: functional; settings: Mammary gland; how it was run: as §1

SMILES	EC50 (HL-60 [4])	Ratio IC50 (HL-60 [1])	IC50 (HL-60 [2])	IC50 (HL-60 [3])	Activity [5]	inhibition at 2 µM [6]
CC1=CC(=O)[C@@H](O)[C@]2(C)[C@H]3[C@]4(O)OC[C@]35[C@H]([C@@H](C)[C@H]4O)[C@@H](OC(=O)CC(O)(CC(C)C)CC(C)C)C(=O)O[C@@H]5C[C@@H]12	> 50 nM	1	40 nM	40 nM		
CC1=CC(=O)[C@@H](O)[C@]2(C)[C@H]3[C@]4(O)OC[C@]35[C@H]([C@@H](C)[C@H]4O)[C@@H](OC(=O)[C@@H](C)CO)C(=O)O[C@@H]5C[C@@H]12	1900 nM	4.3	2500 nM	600 nM		
CC1=CC(=O)[C@@H](O)[C@]2(C)[C@H]3[C@]4(O)OC[C@]35[C@H]([C@@H](C)[C@H]4O)[C@@H](O)C(=O)O[C@@H]5C[C@@H]12 [GLAUCARUBOLONE]	1300 nM	3.3	1300 nM	400 nM		
CC1=CC(=O)[C@@H](O)[C@]2(C)[C@H]3[C@]4(O)OC[C@]35[C@H]([C@@H](C)[C@H]4O)[C@@H](OC(=O)C(=O)O[C@H]3C(=O)O[C@@H]4C[C@H]6C(C)=CC(=O)[C@@H](O)[C@]6(C)[C@H]6[C@]7(O)OC[C@]64[C@@H]3[C@@H](C)[C@H]7O)C(=O)O[C@@H]5C[C@@H]12.O=C(O)C(=O)O	> 1500 nM	3.6	1800 nM	500 nM		
COC(=O)[C@@]12OC[C@]34[C@H]([C@@H](O)[C@@H]1O)[C@@]1(C)CC(=O)C(O)=C(C)[C@@H]1C[C@H]3OC(=O)[C@H](OC(=O)C=C(C)C)[C@@H]24 [BRUSATOL]					Non-toxic	
CC1=CC(=O)[C@@H](O)[C@]2(C)[C@H]3[C@]4(O)OC[C@]35[C@H]([C@@H](C)[C@H]4O)[C@@H](OC(=O)C(C)(C)C(=O)O)C(=O)O[C@@H]5C[C@@H]12	> 7000 nM	>2.2	> 7000 nM	3200 nM		
CC1=CC(=O)[C@@H](O)[C@]2(C)[C@H]3[C@]4(O)OC[C@]35[C@H]([C@@H](C)[C@H]4O)[C@@H](OC(=O)C3(CO)CC3)C(=O)O[C@@H]5C[C@@H]12	2000 nM	2.9	2800 nM	1000 nM		
CC[C@](C)(OC(C)=O)C(=O)O[C@H]1C(=O)O[C@@H]2C[C@H]3C(C)=CC(=O)[C@@H](O)[C@]3(C)[C@H]3[C@@H](O)[C@H](O)[C@@]4(C)OC[C@]32[C@@H]14 [QUASSIMARIN]	90 nM	2.2	130 nM	60 nM		
CC1=CC(=O)[C@@H](O)[C@]2(C)[C@H]3[C@]4(O)OC[C@]35[C@H]([C@@H](C)[C@H]4O)[C@@H](OC(=O)CC(C)(C)OP(=O)(O)O)C(=O)O[C@@H]5C[C@@H]12	3000 nM	6.5	4400 nM	700 nM		
CC(=O)O[C@H]1C(=O)O[C@@H]2C[C@H]3C(C)=CC(=O)[C@@H](O)[C@]3(C)[C@H]3[C@]4(O)OC[C@]32[C@@H]1[C@@H](C)[C@H]4O [HOLACANTHONE]	200 nM	2.5	500 nM	200 nM		
CC[C@](C)(O)C(=O)O[C@H]1C(=O)O[C@@H]2C[C@H]3C(C)=CC(=O)[C@@H](O)[C@]3(C)[C@H]3C4(O)OC[C@]32[C@@H]1[C@@H](C)[C@H]4O (single isomer, unassigned) [GLAUCARUBINONE]	1800 nM	2.1	1000 nM	500 nM		
CC1=CC(=O)[C@@H](O)[C@]2(C)[C@H]3[C@@H](O)[C@H](O)[C@@]4(C)OC[C@@]35[C@@H](C[C@@H]12)OC(=O)[C@H](O)[C@@H]45 [YADANZIOLIDE C]	10000 nM	>6.7	> 10000 nM	1500 nM		
CC1=CC(=O)[C@@H](O)[C@]2(C)[C@H]3[C@]4(O)OC[C@]35[C@H]([C@@H](C)[C@H]4O)[C@@H](OC(=O)C=C(C3CC3)C3CC3)C(=O)O[C@@H]5C[C@@H]12	600 nM	3.9	750 nM	200 nM		
CC1=CC(=O)[C@@H](O)[C@]2(C)[C@H]3[C@]4(O)OC[C@]35[C@H]([C@@H](C)[C@H]4O)[C@@H](OC(=O)[C@H](C)CO)C(=O)O[C@@H]5C[C@@H]12	> 6000 nM	4.2	6200 nM	1500 nM		
CCCC(=O)O[C@H]1C(=O)O[C@@H]2C[C@H]3C(C)=CC(=O)[C@@H](O)[C@]3(C)[C@H]3[C@]4(O)OC[C@]32[C@@H]1[C@@H](C)[C@H]4O	> 3000 nM		3000 nM	> 3000 nM	Non-toxic	82%
CC[C@@H](C)C(=O)O[C@H]1C(=O)O[C@@H]2C[C@H]3C(C)=CC(=O)[C@@H](O)[C@]3(C)[C@H]3[C@@H](O)[C@H](O)[C@]4(C)OC[C@]32[C@@H]14 [SIMALIKALACTONE D]	> 200 nM		200 nM	> 200 nM		
CC1=CC(=O)[C@@H](O)[C@]2(C)[C@H]3[C@]4(O)OC[C@]35[C@H]([C@@H](C)[C@H]4O)[C@@H](OC(=O)CC(C)C)C(=O)O[C@@H]5C[C@@H]12	> 2000 nM	1.5	1500 nM	1000 nM		

Second part, led by results:

EC50 (HL-60 [4])	SMILES	Ratio IC50 (HL-60 [1])	IC50 (HL-60 [2])	IC50 (HL-60 [3])	Activity [5]	inhibition at 2 µM [6]
200 nM	CC1=CC(=O)[C@@H](O)[C@]2(C)[C@H]3[C@]4(O)OC[C@]35[C@H]([C@@H](C)[C@H]4O)[C@@H](OC(=O)CC(C)(C)O)C(=O)O[C@@H]5C[C@@H]12 [SOULARUBINONE]	4.2	400 nM	100 nM		
130 nM	CC1=CC(=O)[C@@H](O)[C@]2(C)[C@H]3[C@]4(O)OC[C@]35[C@H]([C@@H](C)[C@H]4O)[C@@H](OC(=O)CC3(O)CCCC3)C(=O)O[C@@H]5C[C@@H]12	2.1	380 nM	190 nM		
25 nM	CC1=CC(=O)[C@@H](O)[C@]2(C)[C@H]3[C@]4(O)OC[C@]35[C@H]([C@@H](C)[C@H]4O)[C@@H](OC(=O)CC3(O)C(C)(C)CCC3(C)C)C(=O)O[C@@H]5C[C@@H]12	1.3	50 nM	40 nM		
90 nM	CC1=CC(=O)[C@@H](O)[C@]2(C)[C@H]3[C@]4(O)OC[C@]35[C@H]([C@@H](C)[C@H]4O)[C@@H](OC(=O)C=C(C(C)C)C(C)C)C(=O)O[C@@H]5C[C@@H]12	1.9	130 nM	70 nM		
300 nM	CC1=CC(=O)[C@@H](O)[C@]2(C)[C@H]3[C@]4(O)OC[C@]35[C@H]([C@@H](C)[C@H]4O)[C@@H](OC(=O)C[C@]3(O)CC(C)CCC3C(C)C)C(=O)O[C@@H]5C[C@@H]12 (stereo partly specified)	2.3	900 nM	400 nM		
17 nM	CC[C@@](O)(CC(=O)O[C@H]1C(=O)O[C@@H]2C[C@H]3C(C)=CC(=O)[C@@H](O)[C@]3(C)[C@H]3[C@]4(O)OC[C@]32[C@@H]1[C@@H](C)[C@H]4O)C(C)C	1.2	13 nM	11 nM		
9 nM	CC1=CC(=O)[C@@H](O)[C@]2(C)[C@H]3[C@]4(O)OC[C@]35[C@H]([C@@H](C)[C@H]4O)[C@@H](OC(=O)CC(O)(C(C)C)C(C)C)C(=O)O[C@@H]5C[C@@H]12	1	9 nM	9 nM		
500 nM	CC1=CC(=O)[C@@H](O)[C@]2(C)[C@H]3[C@]4(O)OC[C@]35[C@H]([C@@H](C)[C@H]4O)[C@@H](OC(=O)C(C)(C)CO)C(=O)O[C@@H]5C[C@@H]12	3.1	600 nM	200 nM		
500 nM	CC1=CC(=O)[C@@H](O)[C@]2(C)[C@H]3[C@]4(O)OC[C@]35[C@H]([C@@H](C)[C@H]4O)[C@@H](OC(=O)CN(C)C)C(=O)O[C@@H]5C[C@@H]12	1.6	800 nM	500 nM		
70 nM	COC(=O)[C@]12OC[C@]34[C@H]([C@@H](O)[C@@H]1O)[C@@]1(C)CC(=O)C(O)=C(C)[C@@H]1C[C@H]3OC(=O)[C@H](OC(=O)C=C(C)C)[C@@H]24 [BRUSATOL]	2.5	170 nM	70 nM		70%
